# Source: PubChem (several laboratories)
# This excerpt belongs to a sample that is enriched for hits.
# Lmaj promast: Leishmania major promastigote growth inhibition | Leishmania major promastigotes, resazurin fluorescence viability | inhibition, % at 10 µM | 200,000 tested, 9% active | AID 1063; in the data active = inhibition above about 50%;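 also: promastigotes grown with compound for 44 hours at 28 °C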
# T cruzi inh: T. cruzi replication inhibition | T. cruzi beta-gal in NIH3T3, luminescence, 90 h | inhibition, % (concentration not given with the values) | 300,000 tested, 1.4% active | AID 1885;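 active = mean inhibition across valid replicates above about 55%, limit read from the data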;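 also: signal also drops with host cell toxicity which is not excluded here; 0% = plate median of DMSO wells and 100% = zero luminescence signal; higher percent means less beta-gal luminescence so fewer parasites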
#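 Assay system: NIH/3T3 host cells with β-galactosidase reporter T. cruzi; input: 5,000 host fibroblasts per well; compound: single 50 nL compound addition per well in DMSO; timing: ≥90 h infection period, 3 h prior cell attachment; measured by: GalScreen β-gal luminescence, detergent lysis, 60 min; evaluation: percent inhibition of parasite-derived β-gal signal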
# Lipid droplet: hepatic lipid droplet formation modulation; 240,000 tested, 0.4% active; inhibition, % at 6.5 µM; AML12 mouse hepatocytes, oleate lipid droplets, BODIPY imaging; AID 1656;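 active = lipid droplet intensity inhibited by at least 50%, with more than 500 cells counted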
#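 material = mouse AML12 hepatocyte cell line, fixed after treatment | also added = 100 µM oleic acid challenge | doses = compound at 6.5 µM only | schedule = overnight exposure | technique = Image-based BODIPY and DAPI two-channel analysis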
# MPTP inh: inhibitors of mitochondrial permeability transition pore | inhibition, % at 10 µM | AID 602449 | 360,000 tested, 1.4% active | isolated mouse mitochondria, Ca2+ swelling absorbance, 30 min;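 active = inhibition of 50% or more, scaled per plate between neutral and stimulator controls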;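 also: 0% = DMSO wells given calcium and 100% = 1 mM EGTA wells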
# Redox H2O2 prof: compounds producing H2O2 with reducing agent – biochemical, NIH compound library profiling, artefact control for MLSCN library redox annotation, primary screen; DTT-dependent redox cycling H2O2, phenol red/HRP absorbance; 100% = 100 µM peroxide control, 0% = buffer; activation, % at 10 µM; 200,000 tested, 0.03% active;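 active = activation of at least 50% relative to the plate's high and low controls in the primary single-dose screen; inactive = activation below 50%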;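 also: compound incubated with DTT at 0.8 mM final as the reducing agent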
# Numbers without * were called inactive; . = not tested or not shown.
SMILES,Lmaj promast,T cruzi inh,Lipid droplet,MPTP inh,Redox H2O2 prof
CC(=O)Nc1ccc(-c2csc(NC(=O)CCCc3cccs3)n2)cc1,75.4*,-19.8,38.2,2.7,.
CC(=O)Nc1ccc(OS(=O)(=O)c2c(C)cc(C)cc2C)cc1,80.3*,45.3,-16.3,5.0,-0.4
O=C(N/N=C\c1ccc([N+](=O)[O-])s1)c1cncc(Br)c1,100.2*,53.6,-11.8,1.6,-0.1
Cc1cc2c(c(C#N)c1C)NC=NC2C (configuration not stated),.,.,.,0.4,.
COc1ccc(NC(=O)CSc2nc3c(c(=O)n2-c2ccc(F)cc2)SCC3)cc1,8.9,5.7,-2.9,-0.8,-0.2
O=[N+]([O-])c1cc(Cl)ccc1-c1nc(-c2ccncc2)no1,8.7,11.0,-5.2,0.9,11.2
Cc1[nH]n(-c2ccccc2)c(=O)c1N=Nc1ccc(C#N)cc1,.,-5.5,-0.2,1.9,.
O=C(NCc1ccco1)c1cccn2c(=O)c3cc4ccccc4cc3nc12,14.0,.,5.9,.,1.9
COc1ccccc1C(=O)NNC(=S)NC(=O)c1cc(OC)c(OC)c(OC)c1,-6.4,60.2*,-8.0,0.1,-0.6
O=C(NC1CCN(Cc2ccccc2)CC1)c1ccc(Cn2c(=S)[nH]c3ccc(N4CCOCC4)cc3c2=O)cc1,9.3,60.3*,-16.7,-0.2,-0.1
COc1cc2cc(CN(CCc3cccc(C)c3)C(=S)NCCCN(C)C)c(=O)[nH]c2cc1OC,52.1*,22.4,-8.1,-2.3,-0.5
COc1ccc(C2CC(c3cccs3)=NN2S(C)(=O)=O)cc1 (configuration not stated),.,-12.7,-2.1,1.7,.
O=C(CCN1C(=O)/C(=C/c2ccccc2F)SC1=S)NC1C=CS(=O)(=O)C1 (configuration not stated),.,11.7,-7.8,-0.2,.
CC(=O)c1ccc(OCc2cc(C(=O)NCCc3ccc(Cl)cc3)no2)cc1,.,-14.9,-32.1,-1.3,.
CN(CCCNC(=O)CCCOc1cc(=O)n(C)c2ccccc12)Cc1ccccc1,2.7,71.3*,22.4,-0.2,-0.5
O=C1O/C(=C/c2ccccc2)c2ccccc21,-4.4,-10.6,-10.2,0.9,0.0
CCN1CCN(C(=S)c2ccc(Cl)cc2)CC1,88.0*,-1.0,4.9,1.8,0.1
Cc1c(C(=O)Nc2ccc(Cl)cc2)c2ccccn2c1C(=O)c1ccc([N+](=O)[O-])cc1,12.1,65.5*,13.7,15.0,0.1
CCOc1ccc(S(=O)(=O)NCc2ccc(F)cc2)c2cccnc12,88.5*,-15.6,.,-4.3,-1.4
COc1ccc(S(=O)Cc2ccc(C(=O)NC3CC3)o2)cc1 (configuration not stated),.,-10.5,-16.1,0.1,.
O=C1CC(c2ccc(F)cc2)Sc2nc(C34CC5CC(CC(C5)C3)C4)nn21 (configuration not stated),0.9,-11.1,12.6,-2.1,-0.2
Fc1cccc(Cc2noc(CN3CCC(c4ccncc4)CC3)n2)c1,94.6*,66.0*,-24.5,6.8,-1.4
Cc1cc(=O)n2nc(N3CCC(C(=O)NCCc4ccc(Cl)cc4)CC3)sc2n1,.,-12.9,-11.1,-0.8,.
Cc1ccc(C(=O)C[n+]2cccc3ccccc32)cc1,3.5,59.2*,-3.1,-0.6,1.7
O=[N+]([O-])c1ccc(O)c(/C=N/Nc2ccccn2)c1,88.7*,50.7,-28.5,3.9,1.1
SMILES,Lmaj promast,T cruzi inh,Lipid droplet,MPTP inh,Redox H2O2 prof
c1ccc2c(Nc3ccc4c(c3)OCCO4)c3c(nc2c1)CCC3,87.9*,33.5,-13.1,24.3,-2.0
O=C(C1=C[C@H](C2CCCCC2)C[C@H](OCCCCO)O1)N1CCN(Cc2ccc3c(c2)OCO3)CC1,97.1*,56.2*,-11.9,0.0,-0.9
Cc1ccc(C(=O)c2sc(Nc3ccccc3)c(C#N)c2N)cc1,74.5*,-2.5,21.0,3.9,0.1
COC(=O)c1ccc(CSc2nc3ccccc3c(=O)n2-c2ccc(OC)c(OC)c2)o1,97.3*,23.2,-2.1,-0.3,2.6
Cn1c(O)c(/C=N/Nc2ccccc2)c(=O)n(C)c1=O,86.4*,-3.8,23.2,-2.4,-0.2
CCOc1cc(CNC2CCCC2)ccc1OCc1ccccc1Cl,100.2*,37.6,1.5,7.4,-0.4
CCSc1nc2ccccc2n1CC(N)=O,-8.5,-3.2,-1.1,-0.6,0.6
O=C(C[n+]1cccc2ccccc21)c1ccc(Br)cc1,.,7.7,-1.9,-1.3,.
CCC(C)c1ccccc1NC(=O)COC(=O)CCc1cc(OC)c(OC)c(OC)c1 (configuration not stated),51.4*,1.0,20.0,0.3,0.2
Cc1ccccc1NC(=O)Cc1nc(CSc2nnc(-c3ccc4c(c3)OCO4)o2)cs1,86.2*,30.5,-4.7,0.0,0.6
